The values below come from ChEMBL document CHEMBL1123105, “New bidentates as full inhibitors of enkephalin-degrading enzymes: synthesis and analgesic properties” (J Med Chem, 1985).

Experiment [1] can be described thus: Inhibitory activity against rat brain Dipeptidyl aminopeptidase using 10 nM of [3H]Leu-enkephalin as substrate. The gist of the method: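 Membrane-bound dipeptidylaminopeptidase purified from rat brain and aminopeptidase M purified from rabbit kidney were each preincubated 15 min at 25 °C with or without increasing inhibitor concentrations in 50 mM Tris-HCl, pH 7.4. […] The reaction was stopped with HCl after 30 min, and tritiated metabolites were separated on polystyrene beads. IC50 came from log probit analysis of five inhibitor concentrations; mean ± SEM.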

Experiment [2] has as its target T1, Neprilysin (Rattus norvegicus, UniProt P07861).
T1 sequence (P07861 whole entry): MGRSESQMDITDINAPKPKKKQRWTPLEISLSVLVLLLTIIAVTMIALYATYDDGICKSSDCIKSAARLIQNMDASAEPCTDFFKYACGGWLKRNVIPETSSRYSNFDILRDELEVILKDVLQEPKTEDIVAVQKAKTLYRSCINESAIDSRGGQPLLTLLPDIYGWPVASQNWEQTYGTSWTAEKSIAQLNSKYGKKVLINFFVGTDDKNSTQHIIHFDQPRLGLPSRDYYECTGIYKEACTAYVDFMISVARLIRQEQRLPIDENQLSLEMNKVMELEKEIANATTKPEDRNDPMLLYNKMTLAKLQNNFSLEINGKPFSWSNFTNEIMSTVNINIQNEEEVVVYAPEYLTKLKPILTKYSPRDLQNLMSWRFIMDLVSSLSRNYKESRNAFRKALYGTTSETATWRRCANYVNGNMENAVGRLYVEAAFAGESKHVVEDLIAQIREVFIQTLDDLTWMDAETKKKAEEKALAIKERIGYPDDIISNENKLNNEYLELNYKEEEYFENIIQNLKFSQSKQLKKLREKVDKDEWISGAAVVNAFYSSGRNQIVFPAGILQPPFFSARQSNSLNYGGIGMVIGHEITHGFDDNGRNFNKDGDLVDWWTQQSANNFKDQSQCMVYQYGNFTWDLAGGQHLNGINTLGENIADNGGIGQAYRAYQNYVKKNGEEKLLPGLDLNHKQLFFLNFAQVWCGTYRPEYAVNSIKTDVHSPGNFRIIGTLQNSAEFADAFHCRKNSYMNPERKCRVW
Put plainly: In vitro inhibition of enkephalinase purified from […]. In short, it runs like this: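 Enkephalinase purified from kidney (0.9 ± 0.2 pmol/100 µL final) was preincubated 15 min at 25 °C with or without increasing inhibitor concentrations in 50 mM Tris-HCl, pH 7.4. Tritiated metabolites were separated on polystyrene beads. IC50 came from log probit analysis of five inhibitor concentrations; mean ± SEM of five independent experiments.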

In experiment [3] the target is T1, Neprilysin. The experiment is described as follows: 50% inhibitory activity against enkephalinase purified from rabbit kidney with [3H]D-Ala2-Leu-enkephalin (20 nM) as substrate.

pIC50: −log10 of the molar value.

As to `CC(NC(=O)C(CC(=O)NO)Cc1ccccc1)C(=O)O` (stereo unspecified), the values for the pIC50 (in experiment [1]; on Neprilysin [2]) were 8.68 and 8.70, respectively.
Taken in the same sequence, the figures for `O=CN(O)C(Cc1ccccc1)C(=O)NCC(=O)O` (stereo unspecified) were 3.63 and 5.82.
For the compound `CC(C)CCNC(=O)CNC(=O)C(Cc1ccccc1)CN(O)C=O` (stereo unspecified), the negative logarithm of the IC50 (pIC50) at Neprilysin [2] is 6.10.
Same read-out and setting: next, `O=C(CNC(=O)C(Cc1ccccc1)C(=O)NO)NCc1ccccc1` (stereo unspecified): 6.12.
For `O=CN(O)CC(Cc1ccccc1)C(=O)NCC(=O)O` (stereo unspecified), the pIC50 in experiment [1] was 6.52; on Neprilysin [2], 8.00.
Consider `O=C(O)CNC(=O)C(CC(=O)O)Cc1ccccc1` (stereo unspecified), for which the pIC50 on Neprilysin [2] is 6.10.
Compound `O=C(O)CNC(=O)C(CC(=O)NO)Cc1ccccc1` (stereo unspecified) had a pIC50 in experiment [1] of 7.68.
Take `CC(C)CCNC(=O)CNC(=O)C(CC(=O)NO)Cc1ccccc1` (stereo unspecified): at Neprilysin [2], the pIC50 is 6.22.
`O=CN(O)CC(Cc1ccccc1)C(=O)NCC(=O)NCc1ccccc1` (stereo unspecified): on Neprilysin [2], the pIC50 is 5.92.
On the same count and under the same terms, next, `COC(=O)CNC(=O)C(Cc1ccccc1)CN(O)C=O` (stereo unspecified): 6.46; `O=C(O)CNC(=O)C(CNO)Cc1ccccc1` (stereo unspecified): < 9.00.
The same measure, in the same setting: in the case of `CC(C)CCNC(=O)CNC(=O)C(Cc1ccccc1)C(=O)NO` (stereo unspecified) it was 6.07; in that of `O=C(O)CNC(=O)C(Cc1ccccc1)C(=O)O` (stereo unspecified), 6.15.
Turning to `O=C(O)CNC(=O)C(Cc1ccccc1)C(=O)NO` (stereo unspecified), the pIC50 in experiment [1] was 5.46.
In the case of `C[C@H](NC(=O)[C@H](CC(=O)NO)Cc1ccccc1)C(=O)O`, the negative logarithm of the IC50 (pIC50) against Neprilysin [3] is 8.74.
In the case of `CC(C)CCNC(=O)CNC(=O)C(Cc1ccccc1)N(O)C=O` (stereo unspecified), the negative-log IC50 (pIC50) on Neprilysin [2] is 7.52.
`COC(=O)CNC(=O)C(Cc1ccccc1)C(=O)NO` (stereo unspecified) gave a pIC50 at Neprilysin [2] of 9.00.
`C[C@H](NC(=O)[C@@H](CC(=O)NO)Cc1ccccc1)C(=O)O` (racemic) [KELATORPHAN] gave a pIC50 at Neprilysin [3] of 8.77.
